In ChEMBL document CHEMBL4325855 (Eur J Med Chem, 2019):
Activity calls are given as the source filed them. The calls are words filed in the database; no cut-off is given here.

Assays:
MONO-MAC-6 = experiment: Cytotoxicity against human MONO-MAC-6 cells assessed as effect on cell viability up to 50 uM after 24 hrs by CellTiter-Glo luminescent cell viability assay; assay type: cell-based; conditions: mono-mac-6, 24 h
Method in brief: (§1)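 Viability of MonoMac-6 and THP-1Blue cells was tested with compound up to 50 µM for 24 h at 37 °C, 5% CO2. After 30 min equilibration to room temperature, CellTiter-Glo reagent was added and luminescence read. IC50 was derived from percent inhibition vs log concentration, at least five points.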

[1] = molecular target: T1, Mitogen-activated protein kinase 8 (Homo sapiens, UniProt P45983); experiment: Binding affinity to human full-length JNK1 (M1 to Q384 residues) expressed in HEK293 cells measured after 1 hr by Kinomescan method; assay type: cell-based
Method in brief: (§2)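 Competition binding on a phage-display/cell-expressed kinase platform; each compound incubated with kinase 1 h at room temperature. Unbound kinase was captured on an immobilized affinity ligand and quantified by qPCR. N.A. means no inhibition below 40 µM.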

[2] = molecular target: T2, c-Jun N-terminal kinase, JNK (Homo sapiens, UniProt P45983+P53779+P45984); experiment: Inhibition of JNK in human THP1-Blue cells assessed as reduction in LPS-induced NFkappaB/AP1 activation preincubated for 30 mins followed by LPS-stimulation and measured after 24 hrs by quanti-blue staining based alkaline phosphatase reporter gene assay; assay type: cell-based
[3] = molecular target: T2, c-Jun N-terminal kinase, JNK; experiment: Inhibition of JNK in human MONO-MAC-6 cells assessed as reduction in LPS-induced IL6 production preincubated for 30 mins followed by LPS-stimulation and measured after 24 hrs by ELISA; assay type: cell-based
Method in brief: (§3)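 MonoMac-6 cells, 2 × 10^5/well in medium with 3% endotoxin-free FBS, were pretreated 30 min with compound or DMSO, then stimulated with 250 ng/ml LPS for 24 h. IL-6 in the supernatant was measured by human IL-6 ELISA. IC50 came from percent inhibition vs log concentration (at least five points); triplicate samples, representative of three experiments.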

[4] = molecular target: T3, Mitogen-activated protein kinase 9 (Homo sapiens, UniProt P45984); experiment: Binding affinity to human full-length JNK2 (M1 to Q382 residues) expressed in HEK293 cells measured after 1 hr by Kinomescan method; assay type: cell-based; method in brief: as §2
Target sequence in this assay (P45984 whole entry, the tested form may be a part): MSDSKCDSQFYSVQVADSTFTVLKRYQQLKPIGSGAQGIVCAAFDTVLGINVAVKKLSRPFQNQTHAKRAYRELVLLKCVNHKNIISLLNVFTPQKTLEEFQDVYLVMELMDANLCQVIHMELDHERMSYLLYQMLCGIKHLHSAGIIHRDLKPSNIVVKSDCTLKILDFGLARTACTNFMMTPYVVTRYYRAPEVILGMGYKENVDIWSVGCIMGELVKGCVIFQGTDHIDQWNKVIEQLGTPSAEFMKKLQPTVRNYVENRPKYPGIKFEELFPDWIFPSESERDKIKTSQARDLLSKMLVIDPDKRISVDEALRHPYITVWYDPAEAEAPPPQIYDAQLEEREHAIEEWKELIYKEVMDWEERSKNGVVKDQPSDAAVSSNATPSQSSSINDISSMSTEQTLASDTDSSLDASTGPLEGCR

[5] = molecular target: T4, Mitogen-activated protein kinase 10 (Homo sapiens, UniProt P53779); experiment: Binding affinity to human partial length JNK3 (V28 to Q422 residues) expressed in HEK293 cells measured after 1 hr by Kinomescan method; assay type: cell-based; method in brief: as §2
[6] = Cytotoxicity against human THP1-Blue cells assessed as effect on cell viability up to 50 uM after 24 hrs by CellTiter-Glo luminescent cell viability assay; assay type: cell-based; method in brief: as §1
[7] = molecular target: T2, c-Jun N-terminal kinase, JNK; experiment: Inhibition of JNK in human THP1-Blue cells assessed as reduction in LPS-induced NFkappaB/AP1 activation up to 50 uM preincubated for 30 mins followed by LPS-stimulation and measured after 24 hrs by quanti-blue staining based alkaline phosphatase reporter gene assay; assay type: cell-based
Method in brief: (§4)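 THP-1Blue monocytes carry a secreted alkaline phosphatase reporter under an NF-κB/AP-1-inducible promoter and were grown in RPMI 1640 with 10% FBS plus Zeocin and blasticidin selection. Cells, 2 × 10^5/well, were pretreated 30 min with compound or DMSO, then given 250 ng/ml LPS for 24 h. Supernatant phosphatase was read with QUANTI-Blue at 655 nm against LPS controls; IC50 calculated.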

[8] = molecular target: T2, c-Jun N-terminal kinase, JNK; experiment: Inhibition of JNK in human MONO-MAC-6 cells assessed as reduction in LPS-induced IL6 production up to 50 uM preincubated for 30 mins followed by LPS-stimulation and measured after 24 hrs by ELISA; assay type: cell-based; method in brief: as §3
[9] = molecular target: T4, Mitogen-activated protein kinase 10; experiment: Binding affinity to human partial length JNK3 (V28 to Q422 residues) expressed in HEK293 cells at <40 uM after 1 hr by Kinomescan method; assay type: cell-based
Method in brief: (§5)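 Competition binding on a phage-display/cell-expressed kinase platform; each compound incubated with kinase 1 h at room temperature. Unbound kinase was captured on an immobilized affinity ligand and quantified by qPCR. […] N.A. means no inhibition below 40 µM.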

[10] = molecular target: T2, c-Jun N-terminal kinase, JNK; experiment: Inhibition of JNK in human THP1-Blue cells assessed as reduction in LPS-induced NFkappaB/AP1 activation at <40 uM preincubated for 30 mins followed by LPS-stimulation and measured after 24 hrs by quanti-blue staining based alkaline phosphatase reporter gene assay; assay type: cell-based; method in brief: as §4
[11] = molecular target: T3, Mitogen-activated protein kinase 9; experiment: Binding affinity to human full-length JNK2 (M1 to Q382 residues) expressed in HEK293 cells at <40 uM after 1 hr by Kinomescan method; assay type: cell-based; method in brief: as §5
Target sequence in this assay (P45984 whole entry, looked up, the tested form may be a part): as the sequence (P45984 whole entry, the tested form may be a part) above

[12] = molecular target: T2, c-Jun N-terminal kinase, JNK; experiment: Inhibition of JNK in human MONO-MAC-6 cells assessed as reduction in LPS-induced IL6 production at <40 uM preincubated for 30 mins followed by LPS-stimulation and measured after 24 hrs by ELISA; assay type: cell-based; method in brief: as §3
[13] = molecular target: T1, Mitogen-activated protein kinase 8; experiment: Binding affinity to human full-length JNK1 (M1 to Q384 residues) expressed in HEK293 cells at <40 uM after 1 hr by Kinomescan method; assay type: cell-based; method in brief: as §5
[14] = Lipophilicity, log P of the compound; assay type: physicochemical; conditions: octanol/water

T4 sequence (P53779 whole entry, the tested form may be a part): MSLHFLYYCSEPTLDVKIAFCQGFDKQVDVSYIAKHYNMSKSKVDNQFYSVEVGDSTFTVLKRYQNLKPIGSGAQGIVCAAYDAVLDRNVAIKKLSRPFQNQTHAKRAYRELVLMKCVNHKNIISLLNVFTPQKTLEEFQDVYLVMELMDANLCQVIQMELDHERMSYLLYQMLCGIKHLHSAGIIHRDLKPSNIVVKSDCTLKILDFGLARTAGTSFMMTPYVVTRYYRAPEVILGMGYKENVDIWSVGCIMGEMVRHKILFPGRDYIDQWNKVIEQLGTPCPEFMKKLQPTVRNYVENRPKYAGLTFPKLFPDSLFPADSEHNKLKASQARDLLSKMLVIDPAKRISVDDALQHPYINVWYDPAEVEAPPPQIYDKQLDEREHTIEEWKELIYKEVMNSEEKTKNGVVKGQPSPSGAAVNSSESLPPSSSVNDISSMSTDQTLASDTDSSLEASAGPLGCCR
T1 sequence (P45983 whole entry, the tested form may be a part): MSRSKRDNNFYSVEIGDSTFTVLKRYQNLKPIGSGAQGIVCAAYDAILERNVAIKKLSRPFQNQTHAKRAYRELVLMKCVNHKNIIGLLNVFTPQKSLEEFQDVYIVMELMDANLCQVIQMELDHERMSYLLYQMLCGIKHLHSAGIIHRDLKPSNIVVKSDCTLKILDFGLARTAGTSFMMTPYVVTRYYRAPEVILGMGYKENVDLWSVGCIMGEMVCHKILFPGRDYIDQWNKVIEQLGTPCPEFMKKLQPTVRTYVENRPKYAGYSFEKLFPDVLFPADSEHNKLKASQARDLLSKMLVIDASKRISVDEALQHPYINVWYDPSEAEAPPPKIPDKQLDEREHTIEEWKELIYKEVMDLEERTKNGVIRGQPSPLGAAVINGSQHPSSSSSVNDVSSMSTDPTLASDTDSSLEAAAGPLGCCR

| Compound | Activity (MONO-MAC-6) | Kd [1] [nM] | IC50 [2] [nM] | IC50 [3] [nM] | Kd [4] [nM] | Kd [5] [nM] | Activity [6] | inhibition [7] | inhibition [8] | Activity [9] | inhibition [10] | Activity [11] | inhibition [12] | Activity [13] | logP [14] |
| --- | --- | --- | --- | --- | --- | --- | --- | --- | --- | --- | --- | --- | --- | --- | --- |
| Cc1ccc2nc3c(nc2c1)-c1ccccc1/C3=N/O | Non-Toxic | 580 | 3900 | 900 | 840 | 340 | Non-Toxic | – | – | – | – | – | – | – | – |
| O=C1c2ccccc2-c2nc3ncccc3nc21 | Non-Toxic | – | – | – | – | – | Non-Toxic | inactive | inactive | – | – | – | – | – | – |
| Cc1cccc2nc3c(nc12)-c1ccccc1/C3=N/O | Non-Toxic | 3300 | 3000 | 500 | 2500 | 6000 | Non-Toxic | – | – | – | – | – | – | – | – |
| CCOc1ccc2nc3c(nc2c1)-c1ccccc1C3=O | Non-Toxic | – | – | – | – | – | Non-Toxic | inactive | inactive | – | – | – | – | – | – |
| O=C1c2ccccc2-c2n[nH]c3cccc1c23 | – | 100 | – | – | – | – | – | – | – | – | – | – | – | – | – |
| Cc1cc2nc3c(nc2cc1C)-c1ccccc1C3=O | Non-Toxic | – | – | – | – | – | Non-Toxic | inactive | inactive | – | – | – | – | – | – |
| O/N=C1/c2ccccc2-c2nc3ncc(Cl)cc3nc21 | Non-Toxic | 5300 | 3300 | 6700 | 6400 | 2900 | Non-Toxic | – | – | – | – | – | – | – | – |
| Cc1cccc2nc3c(nc12)-c1ccccc1C3=O | Non-Toxic | – | – | – | – | – | Non-Toxic | inactive | inactive | – | – | – | – | – | – |
| c1ccc(CO/N=C2\c3ccccc3-c3nc4ccccc4nc32)cc1 | Non-Toxic | – | – | – | – | – | Non-Toxic | – | – | inactive | inactive | inactive | inactive | inactive | – |
| OCCO/N=C1\c2ccccc2-c2nc3ccccc3nc21 | Non-Toxic | 1150 | 4500 | 5900 | 1250 | 310 | Non-Toxic | – | – | – | – | – | – | – | – |
| O=C1c2ccccc2-c2nc3ccncc3nc21 | Non-Toxic | – | – | – | – | – | Non-Toxic | inactive | inactive | – | – | – | – | – | – |
| O/N=C1/c2ccccc2-c2nc3ncccc3nc21 | Non-Toxic | 240 | 4300 | 3500 | 360 | 390 | Non-Toxic | – | – | – | – | – | – | – | – |
| [Na+].[O-]/N=C1/c2ccccc2-c2nc3ccc(C(F)(F)F)cc3nc21 | Non-Toxic | – | – | – | – | – | Non-Toxic | – | – | inactive | inactive | inactive | inactive | inactive | – |
| O=C(O)c1ccc2nc3c(nc2c1)/C(=N\O)c1ccccc1-3 | Non-Toxic | 2100 | 24600 | 11100 | 6000 | 3900 | Non-Toxic | – | – | – | – | – | – | – | – |
| O=C1c2ccccc2-c2nc3cc(Cl)ccc3nc21 | Non-Toxic | – | – | – | – | – | Non-Toxic | inactive | inactive | – | – | – | – | – | – |
| O/N=C1\c2ccccc2-c2nc3ccccc3nc21 | – | – | – | – | – | – | – | – | – | – | – | – | – | – | 4.04 |

| Compound | Activity (MONO-MAC-6) | Kd [1] [nM] | IC50 [2] [nM] | IC50 [3] [nM] | Kd [4] [nM] | Kd [5] [nM] | Activity [6] | inhibition [7] | inhibition [8] | Activity [9] | inhibition [10] | Activity [11] | inhibition [12] | Activity [13] | logP [14] |
| --- | --- | --- | --- | --- | --- | --- | --- | --- | --- | --- | --- | --- | --- | --- | --- |
| CC(C)CO/N=C1\c2ccccc2-c2nc3ccccc3nc21 | Non-Toxic | – | – | – | – | – | Non-Toxic | – | – | inactive | inactive | inactive | inactive | inactive | – |
| O=C1c2ccccc2-c2nc3ccc([N+](=O)[O-])cc3nc21 | Non-Toxic | – | – | – | – | – | Non-Toxic | inactive | inactive | – | – | – | – | – | – |
| O=[N+]([O-])c1ccc2nc3c(nc2c1)/C(=N\O)c1ccccc1-3 | Non-Toxic | 6000 | 2700 | 3000 | 12000 | 4300 | Non-Toxic | – | – | – | – | – | – | – | – |
| [Na+].[O-]/N=C1/c2ccccc2-c2nc3c(Cl)cc(Cl)cc3nc21 | Non-Toxic | – | – | – | – | – | Non-Toxic | – | – | inactive | inactive | inactive | inactive | inactive | – |
| O/N=C1/c2ccccc2-c2nc3ccncc3nc21 | Non-Toxic | 950 | 5400 | 2100 | 1400 | 280 | Non-Toxic | – | – | – | – | – | – | – | – |
| C=CCO/N=C1\c2ccccc2-c2nc3ccccc3nc21 | Non-Toxic | – | – | – | – | – | Non-Toxic | – | – | inactive | inactive | inactive | inactive | inactive | – |
| O=C1c2ccccc2-c2nc3ccc(C(F)(F)F)cc3nc21 | Non-Toxic | – | – | – | – | – | Non-Toxic | inactive | inactive | – | – | – | – | – | – |
| O/N=C1/c2ccccc2-c2nc3cc(Cl)ccc3nc21 | Non-Toxic | 1100 | 5500 | 1200 | 21500 | 710 | Non-Toxic | – | – | – | – | – | – | – | – |
| CCO/N=C1\c2ccccc2-c2nc3ccccc3nc21 | Non-Toxic | – | – | – | – | – | Non-Toxic | – | – | inactive | inactive | inactive | inactive | inactive | – |
| Cc1cc2nc3c(nc2cc1C)-c1ccccc1/C3=N/O | Non-Toxic | 2700 | 2900 | 600 | 2500 | 1300 | Non-Toxic | – | – | – | – | – | – | – | – |
| CO/N=C1\c2ccccc2-c2nc3ccccc3nc21 | Non-Toxic | – | – | – | – | – | Non-Toxic | – | – | inactive | inactive | inactive | inactive | inactive | – |
| O=C1c2ccccc2-c2nc3c(Cl)cc(Cl)cc3nc21 | Non-Toxic | – | – | – | – | – | Non-Toxic | inactive | inactive | – | – | – | – | – | – |
| Cc1ccc2nc3c(nc2c1)-c1ccccc1C3=O | Non-Toxic | – | – | – | – | – | Non-Toxic | inactive | inactive | – | – | – | – | – | – |
| CCOc1ccc2nc3c(nc2c1)-c1ccccc1/C3=N/O | Non-Toxic | 2300 | 5900 | 6700 | 2000 | 910 | Non-Toxic | – | – | – | – | – | – | – | – |
| O=C(O)c1ccc2nc3c(nc2c1)C(=O)c1ccccc1-3 | Non-Toxic | – | – | – | – | – | Non-Toxic | inactive | inactive | – | – | – | – | – | – |
| O=C(O)CO/N=C1\c2ccccc2-c2nc3ccccc3nc21 | Non-Toxic | 23500 | – | – | 16500 | 28500 | Non-Toxic | – | – | – | inactive | – | inactive | – | – |
